In brackets after ≈: the same amount, converted by molar mass.
Key:
[1] = In vitro activity against Staphylococcus aureus DNA gyrase subunit B supercoiling, expressed as IC50 novobiocin / IC50 compound; assay type: functional
Enterococcus faecium = assay: Antibacterial activity against vancomycin, teicoplanin, erythromycin resistant Enterococcus faecium; assay type: functional
How it was run: (§1)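 MIC read after 24 h incubation by two-fold broth microdilution. Strains are tested with their labelled resistance phenotypes (ofloxacin, oxacillin, erythromycin, novobiocin, teicoplanin or vancomycin resistance, as given in each strain designation).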

Streptococcus pyogenes = assay: Antibacterial activity tested against Streptococcus pyogenes 02AIUC1; assay type: functional
How it was run: (§2)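 MIC by 2-fold broth microdilution, read after 24 h incubation; strain resistance phenotypes noted.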

Staphylococcus aureus [2] = assay: Antibacterial activity against ofloxacin,oxacillin,erythromycin resistant Staphylococcus aureus 011GO64.; assay type: functional; how it was run: as §1
[3] = test system: Staphylococcus epidermidis; assay: Antibacterial activity against oxacillin resistant Staphylococcus epidermidis 012GO42; assay type: functional; how it was run: as §1
Staphylococcus aureus [4] = assay: Antibacterial activity tested against novobiocin resistant Staphylococcus aureus 011HT1; assay type: functional; how it was run: as §2
Staphylococcus aureus [5] = assay: Antibacterial activity against Staphylococcus aureus 011HT3; assay type: functional; how it was run: as §2
Escherichia coli = assay: In vitro activity against Escherichia coli DNA gyrase subunit B supercoiling, expressed as IC50 novobiocin / IC50 compound; assay type: functional
[6] = test system: DNA gyrase (Staphylococcus aureus); assay: In vitro activity against Staphylococcus aureus DNA gyrase supercoiling, expressed as IC50 novobiocin / IC50 compound

Row | SMILES | Ratio [1] | MIC (Enterococcus faecium) | MIC (Streptococcus pyogenes) | MIC (Staphylococcus aureus [2]) | MIC [3] | MIC (Staphylococcus aureus [4]) | MIC (Staphylococcus aureus [5]) | Ratio (Escherichia coli) | Ratio [6]
1 | C#CCONC(=O)O[C@H]1[C@@H](O)[C@H](Oc2ccc3c(O)c(C(=O)NCCO)c(=O)oc3c2C)OC(C)(C)[C@@H]1OC | 2.6 | 1.2 µg/mL (≈ 2.18 µM) | 0.6 µg/mL (≈ 1.09 µM) | 0.08 µg/mL (≈ 0.145 µM) | < 0.04 µg/mL | 1.2 µg/mL (≈ 2.18 µM) | < 0.04 µg/mL | – | –
2 | CCOC(=O)c1c(O)oc2c(C)c(O[C@@H]3OC(C)(C)[C@H](OC)[C@@H](OC(=O)NOC)[C@H]3O)ccc2c1=O | – | > 40 µg/mL | > 40 µg/mL | – | > 40 µg/mL | > 40 µg/mL | > 40 µg/mL | 0.66 | –
3 | C#CCONC(=O)O[C@H]1[C@@H](O)[C@H](Oc2ccc3c(=O)c(/C(C)=N/OCC)c(O)oc3c2C)OC(C)(C)[C@@H]1OC | 8.3 | 1.2 µg/mL (≈ 2.19 µM) | 0.6 µg/mL (≈ 1.09 µM) | 0.15 µg/mL (≈ 0.273 µM) | 0.15 µg/mL (≈ 0.273 µM) | 2.5 µg/mL (≈ 4.56 µM) | 0.08 µg/mL (≈ 0.146 µM) | – | –
4 | CCOC(=O)c1c(O)oc2c(C)c(O[C@@H]3OC(C)(C)[C@H](OC)[C@@H](OC(=O)NC(C)C)[C@H]3O)ccc2c1=O | – | > 40 µg/mL | > 40 µg/mL | – | > 40 µg/mL | > 40 µg/mL | > 40 µg/mL | 0.025 | –
5 | CCONC(=O)OC1[C@@H](O)[C@H](Oc2ccc3c(O)c(C(=O)OCC)c(=O)oc3c2C)OC(C)(C)[C@@H]1OC (single isomer, unassigned) | – | > 40 µg/mL | 40 µg/mL (≈ 76.1 µM) | – | > 40 µg/mL | > 40 µg/mL | 20 µg/mL (≈ 38.1 µM) | 2 | –
6 | CCOC(=O)c1c(O)oc2c(C)c(O[C@@H]3OC(C)(C)[C@H](OC)[C@@H](OC(N)=O)[C@H]3O)ccc2c1=O | – | > 40 µg/mL | > 40 µg/mL | – | – | > 40 µg/mL | > 40 µg/mL | 1.6 | –
7 | C#CCONC(=O)O[C@H]1[C@@H](O)[C@H](Oc2ccc3c(O)c(C(C)=O)c(=O)oc3c2C)OC(C)(C)[C@@H]1OC | 8.1 | 1.2 µg/mL (≈ 2.37 µM) | 0.3 µg/mL (≈ 0.593 µM) | 0.6 µg/mL (≈ 1.19 µM) | < 0.04 µg/mL | 2.5 µg/mL (≈ 4.95 µM) | < 0.04 µg/mL | – | –
8 | CC#CCONC(=O)O[C@H]1[C@@H](O)[C@H](Oc2ccc3c(=O)c(C(=O)OCC)c(O)oc3c2C)OC(C)(C)[C@@H]1OC | – | > 40 µg/mL | > 40 µg/mL | 40 µg/mL (≈ 72.8 µM) | 10 µg/mL (≈ 18.2 µM) | > 40 µg/mL | 10 µg/mL (≈ 18.2 µM) | – | 0.5
9 | CO/N=C(\C)c1c(O)oc2c(C)c(O[C@@H]3OC(C)(C)[C@H](OC)[C@@H](OC(=O)c4ccc(C)[nH]4)[C@H]3O)ccc2c1=O | – | 10 µg/mL (≈ 18.4 µM) | 0.3 µg/mL (≈ 0.551 µM) | – | – | 40 µg/mL (≈ 73.5 µM) | 0.15 µg/mL (≈ 0.275 µM) | 3.3 | –
10 | CO[C@@H]1[C@@H](OC(=O)c2ccc(C)[nH]2)[C@@H](O)[C@H](Oc2ccc3c(O)c(C(N)=O)c(=O)oc3c2C)OC1(C)C | – | 2.5 µg/mL (≈ 4.84 µM) | 0.15 µg/mL (≈ 0.29 µM) | – | – | 2.5 µg/mL (≈ 4.84 µM) | < 0.04 µg/mL | 1.67 | –
11 | C#CCONC(=O)O[C@H]1[C@@H](O)[C@H](Oc2ccc3c(=O)c(C(=O)OCC)c(O)oc3c2C)OC(C)(C)[C@@H]1OC | – | 10 µg/mL (≈ 18.7 µM) | 20 µg/mL (≈ 37.3 µM) | 2.5 µg/mL (≈ 4.67 µM) | 0.3 µg/mL (≈ 0.56 µM) | > 40 µg/mL | 1.2 µg/mL (≈ 2.24 µM) | 5.6 | –
12 | CO[C@@H]1[C@@H](OC(N)=O)[C@@H](O)[C@H](Oc2ccc3c(O)c(NC(=O)c4ccc(O)c(CC=C(C)C)c4)c(=O)oc3c2C)OC1(C)C [NOVOBIOCIN] | – | 0.6 µg/mL (≈ 0.979 µM) | 0.3 µg/mL (≈ 0.49 µM) | – | < 0.04 µg/mL | 10 µg/mL (≈ 16.3 µM) | < 0.04 µg/mL | – | –
13 | C#CCONC(=O)O[C@H]1[C@@H](O)[C@H](Oc2ccc3c(O)c(/C(C)=N/OCc4ccsc4)c(=O)oc3c2C)OC(C)(C)[C@@H]1OC | 1.3 | 0.6 µg/mL (≈ 0.973 µM) | 0.15 µg/mL (≈ 0.243 µM) | – | < 0.04 µg/mL | 2.5 µg/mL (≈ 4.05 µM) | < 0.04 µg/mL | – | –
14 | CO[C@@H]1[C@@H](OC(=O)c2ccc(C)[nH]2)[C@@H](O)[C@H](Oc2ccc3c(O)c(C(C)=O)c(=O)oc3c2C)OC1(C)C | – | 2.5 µg/mL (≈ 4.85 µM) | 0.3 µg/mL (≈ 0.582 µM) | – | – | 5 µg/mL (≈ 9.7 µM) | < 0.04 µg/mL | 2 | –
15 | C#CCONC(=O)O[C@H]1[C@@H](O)[C@H](Oc2ccc3c(O)c(/C(C)=N/OCCN4CCOCC4)c(=O)oc3c2C)OC(C)(C)[C@@H]1OC | 4 | 20 µg/mL (≈ 31.6 µM) | 1.2 µg/mL (≈ 1.89 µM) | 0.6 µg/mL (≈ 0.947 µM) | 0.15 µg/mL (≈ 0.237 µM) | 5 µg/mL (≈ 7.89 µM) | 0.15 µg/mL (≈ 0.237 µM) | – | –
16 | C#CCONC(=O)O[C@H]1[C@@H](O)[C@H](Oc2ccc3c(O)c(C(=O)Nc4cccnc4)c(=O)oc3c2C)OC(C)(C)[C@@H]1OC | 0.67 | 0.6 µg/mL (≈ 1.03 µM) | 0.08 µg/mL (≈ 0.137 µM) | – | < 0.04 µg/mL | 1.2 µg/mL (≈ 2.06 µM) | < 0.04 µg/mL | – | –
17 | C#CCONC(=O)O[C@H]1[C@@H](O)[C@H](Oc2ccc3c(O)c(C(N)=O)c(=O)oc3c2C)OC(C)(C)[C@@H]1OC | – | 0.08 µg/mL (≈ 0.158 µM) | 0.6 µg/mL (≈ 1.18 µM) | – | < 0.04 µg/mL | 0.3 µg/mL (≈ 0.592 µM) | < 0.04 µg/mL | 1 | –
18 | CCOC(=O)c1c(O)oc2c(C)c(O[C@@H]3OC(C)(C)[C@H](OC)[C@@H](OC(=O)NOC(C)C)[C@H]3O)ccc2c1=O | – | > 40 µg/mL | > 40 µg/mL | – | > 40 µg/mL | > 40 µg/mL | > 40 µg/mL | 2 | –
19 | C#CCONC(=O)O[C@H]1[C@@H](O)[C@H](Oc2ccc3c(O)c(C(=O)NCCN4CCOCC4)c(=O)oc3c2C)OC(C)(C)[C@@H]1OC | 2.6 | 2.5 µg/mL (≈ 4.03 µM) | 1.2 µg/mL (≈ 1.94 µM) | 0.08 µg/mL (≈ 0.129 µM) | 0.08 µg/mL (≈ 0.129 µM) | 1.2 µg/mL (≈ 1.94 µM) | < 0.04 µg/mL | – | –
20 | C=CCONC(=O)O[C@H]1[C@@H](O)[C@H](Oc2ccc3c(=O)c(C(=O)OCC)c(O)oc3c2C)OC(C)(C)[C@@H]1OC | – | > 40 µg/mL | 20 µg/mL (≈ 37.2 µM) | 20 µg/mL (≈ 37.2 µM) | 20 µg/mL (≈ 37.2 µM) | > 40 µg/mL | 10 µg/mL (≈ 18.6 µM) | 2 | –
21 | C#CCONC(=O)O[C@H]1[C@@H](O)[C@H](Oc2ccc3c(=O)c(/C(C)=N/OCOCCOC)c(O)oc3c2C)OC(C)(C)[C@@H]1OC | 4 | 5 µg/mL (≈ 8.22 µM) | 0.6 µg/mL (≈ 0.986 µM) | 0.6 µg/mL (≈ 0.986 µM) | 1.2 µg/mL (≈ 1.97 µM) | 10 µg/mL (≈ 16.4 µM) | 0.08 µg/mL (≈ 0.131 µM) | – | –
22 | C#CCONC(=O)O[C@H]1[C@@H](O)[C@H](Oc2ccc3c(O)c(C(=O)NOCC=C(C)C)c(=O)oc3c2C)OC(C)(C)[C@@H]1OC | 2 | 0.3 µg/mL (≈ 0.508 µM) | 0.08 µg/mL (≈ 0.135 µM) | – | 0.15 µg/mL (≈ 0.254 µM) | 0.6 µg/mL (≈ 1.02 µM) | < 0.04 µg/mL | – | –
23 | CCOC(=O)c1c(O)oc2c(C)c(O[C@@H]3OC(C)(C)[C@H](OC)[C@@H](OC(=O)c4ccc(C)[nH]4)[C@H]3O)ccc2c1=O | – | 5 µg/mL (≈ 9.17 µM) | 0.3 µg/mL (≈ 0.55 µM) | – | – | > 20 µg/mL | 0.3 µg/mL (≈ 0.55 µM) | 3.1 | –
24 | C#CCONC(=O)O[C@H]1[C@@H](O)[C@H](Oc2ccc3c(=O)c(C(=O)NOC)c(O)oc3c2C)OC(C)(C)[C@@H]1OC | 11.1 | 2.5 µg/mL (≈ 4.66 µM) | 0.6 µg/mL (≈ 1.12 µM) | 0.6 µg/mL (≈ 1.12 µM) | 0.08 µg/mL (≈ 0.149 µM) | 10 µg/mL (≈ 18.6 µM) | 0.08 µg/mL (≈ 0.149 µM) | – | –
25 | C#CCNC(=O)O[C@H]1[C@@H](O)[C@H](Oc2ccc3c(=O)c(C(=O)OCC)c(O)oc3c2C)OC(C)(C)[C@@H]1OC | – | > 40 µg/mL | > 40 µg/mL | – | 20 µg/mL (≈ 38.5 µM) | > 40 µg/mL | 40 µg/mL (≈ 77 µM) | 0.38 | –
26 | C#CCONC(=O)O[C@H]1[C@@H](O)[C@H](Oc2ccc3c(=O)c(/C(C)=N/OC)c(O)oc3c2C)OC(C)(C)[C@@H]1OC | 12.5 | 2.5 µg/mL (≈ 4.68 µM) | 0.6 µg/mL (≈ 1.12 µM) | 0.15 µg/mL (≈ 0.281 µM) | 0.08 µg/mL (≈ 0.15 µM) | 5 µg/mL (≈ 9.35 µM) | 0.15 µg/mL (≈ 0.281 µM) | – | –
27 | C#CCONC(=O)O[C@H]1[C@@H](O)[C@H](Oc2ccc3c(=O)c(C(=O)NOCC)c(O)oc3c2C)OC(C)(C)[C@@H]1OC | 5.6 | 0.6 µg/mL (≈ 1.09 µM) | 0.15 µg/mL (≈ 0.272 µM) | 0.08 µg/mL (≈ 0.145 µM) | 0.6 µg/mL (≈ 1.09 µM) | 1.2 µg/mL (≈ 2.18 µM) | < 0.04 µg/mL | – | –
28 | C=CCNC(=O)O[C@H]1[C@@H](O)[C@H](Oc2ccc3c(=O)c(C(=O)OCC)c(O)oc3c2C)OC(C)(C)[C@@H]1OC | – | > 40 µg/mL | > 40 µg/mL | – | 20 µg/mL (≈ 38.3 µM) | > 40 µg/mL | > 40 µg/mL | 0.38 | –
